Reference: ChEMBL document CHEMBL1137313, “A chimeric ligand approach leading to potent antiprion active acridine derivatives: design, synthesis, and biological investigations” (J Med Chem, 2006)

Key:
[1] = system: ScN2a; test: Inhibition of protease-resistant scrapie prion protein activity in ScN2a cells; assay type: functional, cell-based; conditions: Mus musculus
Procedure, shortened: (§1)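 Mouse N2a neuroblastoma cells chronically infected with RML scrapie, subcloned for high PrPSc. Grown in MEM with 10% FCS, penicillin-streptomycin and L-glutamine; compound renewed with medium every second day. Lysed day 7 (~80% confluent), proteinase K 20 µg/mL 30 min 37°C, ultracentrifuged pellet immunoblotted with anti-PrP antibody. EC50 from densitometry of five concentrations; full activity means complete loss of PK-resistant PrP; triplicate experiments.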

[2] = system: ScN2a; test: Antiprion activity in ScN2a cells assessed as complete reduction of protease-resistant scrapie prion protein; assay type: functional, Mus musculus; procedure, shortened: as §1
[3] = system: ScN2a; test: Toxicity against mouse ScN2a cells measured as less than 80% confluency after 1 week; assay type: functional
Procedure, shortened: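 RML-infected ScN2a mouse neuroblastoma cells cultured 1 week in MEM with 10% FCS, with compound renewed with medium every second day. Toxicity scored as confluency below 80% at the end of treatment.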

| Compound | EC50 [1] | Activity [2] | Activity [3] |
| --- | --- | --- | --- |
| c1ccc(N(CCCN2CCN(CCNc3c4ccccc4nc4ccccc34)CC2)c2ccccc2)cc1 | 75 nM | 200 nM | 1000 nM |
| COc1ccc2nc3cc(Cl)ccc3c(NCCCN3CCN(CCCN4c5ccccc5Sc5ccccc54)CC3)c2c1 | 200 nM | 500 nM | 2500 nM |
| COc1ccc2nc3cc(Cl)ccc3c(NCCCCN3CCN(CCCN4c5ccccc5CCc5ccccc54)CC3)c2c1 | 80 nM | 100 nM | 400 nM |
| COc1ccc2nc3cc(Cl)ccc3c(NCCCN3CCN(CCCN(c4ccccc4)c4ccccc4)CC3)c2c1 | 280 nM | 500 nM | 2000 nM |
| c1ccc2c(c1)Sc1ccccc1N2CCCN1CCN(CCCNc2c3ccccc3nc3ccccc23)CC1 | 140 nM | 500 nM | 1000 nM |
| COc1ccc2nc3cc(Cl)ccc3c(NCCCCN3CCN(CCCN(c4ccccc4)c4ccccc4)CC3)c2c1 | 250 nM | 500 nM | >1000 nM |
| c1ccc2c(c1)CCc1ccccc1N2CCCN1CCN(CCCCNc2c3ccccc3nc3ccccc23)CC1 | 150 nM | 400 nM | 750 nM |
| c1ccc2c(c1)CCc1ccccc1N2CCCN1CCN(CCNc2c3ccccc3nc3ccccc23)CC1 | 20 nM | 75 nM | 500 nM |
| COc1ccc2nc3cc(Cl)ccc3c(NCCN3CCN(CCCN4c5ccccc5Sc5ccccc54)CC3)c2c1 | 830 nM | 2000 nM | 4000 nM |
| COc1ccc2nc3cc(Cl)ccc3c(NCCCCN3CCN(CCCN4c5ccccc5Sc5ccccc54)CC3)c2c1 | 350 nM | 1000 nM | 2000 nM |
| COc1ccc2nc3cc(Cl)ccc3c(NCCN3CCN(CCCN4c5ccccc5CCc5ccccc54)CC3)c2c1 | 570 nM | 1000 nM | 2000 nM |
| CCN(CC)CCCC(C)Nc1c2ccc(Cl)cc2nc2ccc(OC)cc12 (stereo not drawn) [QUINACRINE] | 300 nM | 500 nM |  |
| c1ccc(N(CCCN2CCN(CCCCNc3c4ccccc4nc4ccccc34)CC2)c2ccccc2)cc1 | 230 nM | 400 nM | 1000 nM |
| c1ccc2c(c1)Sc1ccccc1N2CCCN1CCN(CCNc2c3ccccc3nc3ccccc23)CC1 | 370 nM | 600 nM | 3000 nM |
| CN(C)CCCN1c2ccccc2CCc2ccccc21 [IMIPRAMINE] | 5000 nM | 10000 nM |  |
| COc1ccc2nc3cc(Cl)ccc3c(NCCN3CCN(CCCN(c4ccccc4)c4ccccc4)CC3)c2c1 | 290 nM | 500 nM | 1500 nM |
| c1ccc2c(c1)CCc1ccccc1N2CCCN1CCN(CCCNc2c3ccccc3nc3ccccc23)CC1 | 230 nM | 500 nM | 1000 nM |
| c1ccc(N(CCCN2CCN(CCCNc3c4ccccc4nc4ccccc34)CC2)c2ccccc2)cc1 | 120 nM | 500 nM | 1500 nM |
| COc1ccc2nc3cc(Cl)ccc3c(NCCCN3CCN(CCCN4c5ccccc5CCc5ccccc54)CC3)c2c1 | 260 nM | 500 nM | 1500 nM |
| c1ccc2c(c1)Sc1ccccc1N2CCCN1CCN(CCCCNc2c3ccccc3nc3ccccc23)CC1 | 300 nM | 750 nM | 4000 nM |
